Here are results for one compound from ChEMBL document CHEMBL1255379, “Evaluation of Etest method for determining isavuconazole MICs against Cryptococcus gattii and Cryptococcus neoformans” (2008).

Assay [1] has as its system Cryptococcus neoformans. In words: Antimicrobial activity against Cryptococcus neoformans by broth microdilution method. In kind it is functional. The method in brief: (§1)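 CLSI M27-A2 broth microdilution in RPMI 1640 with L-glutamine, no bicarbonate, MOPS-buffered to pH 7.0. Isavuconazole stock in DMSO; final concentrations 0.015 to 8 μg/ml. Inoculum 0.5 × 10³ to 2.5 × 10³ cells/ml from subcultured isolates. Incubated at 35°C. MIC read at 48 and 72 h as 50% reduction in turbidity versus drug-free control. Candida krusei ATCC 6258 and C. parapsilosis ATCC 22019 served as quality controls.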

For assay [2], the system named is Cryptococcus gattii species complex. Put plainly: Antimicrobial activity against Cryptococcus gattii by Etest method. The format is functional, Cryptococcus bacillisporus. The method in brief:
(§2)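 Isolates (clinical and environmental), maintained in sterile water or glycerol broth, subcultured at least twice on Sabouraud dextrose agar. Suspension adjusted to 0.5 McFarland and swabbed onto RPMI agar plates with 2% glucose; isavuconazole Etest strips applied. Incubated at 35°C, read at 48 and 72 h. MIC taken where prominent growth reduction meets the strip, raised to the next twofold level.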

Assay [3] shares this test system. In words: Antimicrobial activity against Cryptococcus gattii by broth microdilution method. The format is functional, Cryptococcus bacillisporus. The method in brief:
as §1
Background: In broth dilution the organism is exposed to a series of concentrations in liquid medium.

Assay [4] relates to Cryptococcus neoformans. In words: Antimicrobial activity against Cryptococcus neoformans by Etest method. In kind it is functional. The method in brief:
as §2

≈ marks a conversion by molar mass, not a printed value.

One may read the MIC as the lowest concentration that inhibits growth of the organism. A lower MIC goes with inhibition by little substance. For orientation: MIC50 means the lowest concentration that inhibits either 50% of growth or 50% of the strains tested, depending on the study. A lower MIC50 goes with greater potency. Usually MIC90 stands for an inhibitory concentration at the 90% level, which refers to growth in some studies and to a panel of isolates in others. A high value points to weaker potency.

With `C[C@@H](c1nc(-c2ccc(C#N)cc2)cs1)[C@](O)(Cn1cncn1)c1cc(F)ccc1F` [ISAVUCONAZOLE], the MIC in assay [1] was at most 0.015 µg/mL; in assay [2], 0.003 µg/mL (≈ 0.00686 µM); in assay [3] it was at most 0.015 µg/mL; in assay [4], 0.002 µg/mL (≈ 0.00457 µM). For the same compound, the MIC50 in assay [1] was at most 0.015 µg/mL; in assay [2], 0.032 µg/mL (≈ 0.0731 µM); in assay [3] it was 0.03 µg/mL (≈ 0.0686 µM); in assay [4], 0.023 µg/mL (≈ 0.0526 µM). Besides, the MIC90 in assay [1] was found to be 0.06 µg/mL (≈ 0.137 µM); in assay [2] it was 0.125 µg/mL (≈ 0.286 µM); in assay [3], 0.06 µg/mL (≈ 0.137 µM); in assay [4], 0.047 µg/mL (≈ 0.107 µM).
